Screening data: PubChem BioAssay, several laboratories
Shown are actives, neighbours in structure and some others; about 0.83% of the full set was active somewhere.
OXTR ag = human OXTR agonists, primary screen, fluorescence, CHO-OTR cells, Fluo-8 calcium | activation, % at 3 µM | Fluo-8 calcium fluorescence; normalized: DMSO 0%, oxytocin 100% | 0.32% of 320,000 active | Oxytocin receptor (Homo sapiens), P30559;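 active = activation above the mean of all tested compounds plus 3 SD, cutoff set per screening run, cut at about 20% in these data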;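 note: peak over basal fluorescence ratio from a 100 s FLIPR kinetic read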
Target sequence (P30559 whole entry, looked up): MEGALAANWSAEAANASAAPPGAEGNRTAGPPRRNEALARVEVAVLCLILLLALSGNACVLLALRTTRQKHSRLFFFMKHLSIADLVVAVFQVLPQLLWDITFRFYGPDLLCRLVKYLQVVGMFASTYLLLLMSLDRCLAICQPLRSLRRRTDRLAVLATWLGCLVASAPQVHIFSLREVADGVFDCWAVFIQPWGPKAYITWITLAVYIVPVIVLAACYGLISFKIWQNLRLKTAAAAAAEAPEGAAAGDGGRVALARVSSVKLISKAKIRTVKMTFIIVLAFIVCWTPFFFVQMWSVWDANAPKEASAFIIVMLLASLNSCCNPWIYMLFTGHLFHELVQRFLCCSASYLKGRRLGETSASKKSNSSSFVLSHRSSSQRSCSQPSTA
zfTRPN1 agonist = zebrafish TRPN1 channel agonists, primary screen, cell-based, HEK293, calcium fluorescence. transient receptor potential cation channel N1 (TRPN1/NompC), Danio rerio. HEK293 zebrafish TRPN1-YFP, Fluo-8 calcium fluorescence; 100% = response to 87 µM carbachol. activation, % at 3 µM. 0.18% of 220,000 active. AID 1424, 2008;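 active = activation above its plate's cutoff, the mean activation of test wells on that plate plus 3 SD, cut at about 19% in these data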
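Assay system: Zebrafish TRPN1-YFP in HEK293 cells | Incubation: Dye loading 1 h at 37 °C, then 30 min room temperature | Measured by: Kinetic Fluo-8 fluorescence, ex 470-495, em 515-575 nm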
OXTR potentiate = human OXTR potentiators, primary screen, fluorescence, CHO-OTR cells, Fluo-8 calcium. Fluo-8 calcium fluorescence, potentiator mode; 0% = oxytocin EC15, 100% = EC100. AID 2445, 2010. 0.061% of 320,000 active. activation, % at 3 µM;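 active = activation above that plate's cutoff, the mean activation of tested compounds plus 3 SD, cut at about 6.6% in these data, passing the limit was not always enough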
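Assay system: CHO-OTR cells, human receptor / Also added: oxytocin at about EC15, sub-maximal agonist stimulus / Dosing: single dose, 3.0 µM nominal final compound concentration / Incubation: 6 min pre-incubation, 100 s read / Technique: Fluo-8 calcium dye fluorescence / Read-out: % activation vs EC15 and EC100 oxytocin / Benchmarks: EC15 oxytocin low, 75 nM oxytocin high / Replicates: singlicate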
TRPML3 ag = human TRPML3 channel agonists, primary screen, cell-based, HEK293 TRPML3-YFP, Fluo-8 calcium fluorescence, 3 µM | 100% = the carbachol control signal | activation, % at 3 µM | 0.29% of 220,000 active | AID 1448, 2008;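 active = activation above its plate's cutoff, the mean activation of the plate's test wells plus 3 SD, cut at about 12% in these data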
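Test system: TRPML3-YFP stable HEK293 cells. Doses: single point at 3 µM. Incubation: dye loading 1 h 37 °C then 30 min ambient, 125 s read. Signal: Fluo-8 calcium dye fluorescence, ex 470-495, em 515-575 nm. Measure: percent activation from peak-to-basal fluorescence ratio, scaled between DMSO and carbachol.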
CRFBP-R2 agonist = agonists of CRF-BP/CRF-R2 complex, primary screen, cell-based, HEK293, calcium dye fluorescence, uHTS; activation, % at 13.2 µM; AID 588473, 2011; calcium dye fluorescence (FLIPR); percent of saturating CRF peptide response; 0.46% of 350,000 active;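 active = activation of at least 50%, plus an integration ratio under a set limit after plate pattern correction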
V1aR counter = agonists of human V1a receptor, primary screen, counter-screen for OXTR agonist project, fluorescence, CHO-V1R cells | activation, % at 3 µM | AID 2797, 2010 | 0.25% of 320,000 active | Fluo-8 calcium fluorescence, agonist mode; 0% DMSO, 100% 3 nM vasopressin;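 active = activation above the mean activation of all tested compounds plus 3 SD, per screening run, cut at about 20% in these data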;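 note: signal is peak over basal fluorescence ratio across a 100 second FLIPR read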
A number is an active result; ! = not confirmed by another sample.

Results for C/C(=N\Nc1ccc([N+](=O)[O-])cc1)c1cc2ccccc2o1 ?
OXTR ag: inactive; zfTRPN1 agonist: inactive; OXTR potentiate: inactive; TRPML3 ag: inactive; CRFBP-R2 agonist: 53; V1aR counter: inactive

Results for COc1ccc(S(=O)(=O)N(C)C[C@H]2Oc3c(NC(=O)C4CCCCC4)cccc3C(=O)N([C@H](C)CO)C[C@@H]2C)cc1 ?
OXTR ag: inactive; OXTR potentiate: inactive; CRFBP-R2 agonist: inactive; V1aR counter: inactive

What do the screens show for `CCN1CCc2c(sc(NC(=O)Nc3ccc(Cl)c(Cl)c3)c2C(N)=O)C1`?
OXTR ag: 219; zfTRPN1 agonist: 195; OXTR potentiate: inactive; TRPML3 ag: 84; CRFBP-R2 agonist: 239; V1aR counter: 173

Results for CC[C@H](C)[C@H](NC(=O)[C@H](Cc1ccc(O)cc1)NC(=O)[C@@H](N)C(C)C)C(=O)N[C@@H](Cc1cnc[nH]1)C(=O)N1CCC[C@H]1C(=O)N[C@@H](Cc1ccccc1)C(=O)O ?
OXTR ag: 72; zfTRPN1 agonist: inactive; OXTR potentiate: inactive; TRPML3 ag: inactive; CRFBP-R2 agonist: inactive; V1aR counter: 25

How did CCCCNC(=O)c1sc(=S)n2c1[nH]c(=O)c1ccc(C(=O)NCCc3ccc(OC)c(OC)c3)cc12 do in these assays?
OXTR ag: inactive; OXTR potentiate: inactive; CRFBP-R2 agonist: inactive; V1aR counter: inactive

What do the screens show for `COc1ccccc1NS(=O)(=O)c1cc(C(=O)N2CCCC2)ccc1F`?
CRFBP-R2 agonist: inactive

Results for O=C(Nc1cc2c3c(c1)CC(=O)N3CCC2)C1CCCCC1 ?
OXTR ag: inactive; OXTR potentiate: inactive; CRFBP-R2 agonist: inactive; V1aR counter: inactive

What do the screens show for `CNCCNC[C@H](Cc1cccc2ccccc12)NCCc1ccccc1`?
OXTR ag: inactive; OXTR potentiate: inactive; CRFBP-R2 agonist: inactive; V1aR counter: inactive

What do the screens show for `COc1ccc(NC(=O)NC2(C(=O)N3CCCC(C)C3)CCCCC2)cc1` (configuration not stated)?
OXTR ag: inactive; OXTR potentiate: inactive; CRFBP-R2 agonist: inactive; V1aR counter: inactive

How did Cc1nc(S(=O)(=O)Cc2ccccc2Cl)nc2c1CCC2 do in these assays?
OXTR ag: inactive; zfTRPN1 agonist: inactive; OXTR potentiate: inactive; TRPML3 ag: inactive; CRFBP-R2 agonist: inactive; V1aR counter: inactive

What do the screens show for `CC[C@]1(C(=O)OC)[C@H]2C(=O)N(C)C(=O)[C@H]2[C@H]2CN=C(SCc3ccc(C(=O)OC)cc3)N21`?
CRFBP-R2 agonist: inactive

How did COC(=O)CNC(=O)COC(=O)C(Cc1ccccc1)NC(=O)c1ccco1 (configuration not stated) do in these assays?
OXTR ag: inactive; zfTRPN1 agonist: inactive; OXTR potentiate: inactive; TRPML3 ag: inactive; CRFBP-R2 agonist: 55; V1aR counter: inactive

How did N#C/C(=C/c1ccc(N2CCOCC2)o1)C(=O)NC1CCCCC1 do in these assays?
OXTR ag: inactive; zfTRPN1 agonist: inactive; OXTR potentiate: inactive; TRPML3 ag: inactive; CRFBP-R2 agonist: 50; V1aR counter: inactive

Results for Cc1cc(N2CCCC2)c(F)cc1/C=C\[N+](=O)[O-] ?
zfTRPN1 agonist: inactive; TRPML3 ag: inactive; CRFBP-R2 agonist: 120

How did CCOC(=O)Nc1ccc2c(c1)Cc1cc([N+](=O)[O-])ccc1-2 do in these assays?
CRFBP-R2 agonist: inactive

Results for COc1ccc(C(=O)OCC(=O)N2c3ccccc3CC2C)cc1S(=O)(=O)N1CCOCC1 (configuration not stated) ?
CRFBP-R2 agonist: inactive

How did O=C(CSc1nc2ccc(Cl)cc2[nH]1)Nc1ccc2[nH]c(=O)[nH]c2c1 do in these assays?
OXTR ag: inactive; OXTR potentiate: inactive; CRFBP-R2 agonist: inactive; V1aR counter: inactive

Results for COc1cc(/C=C(\C#N)C(=O)c2c[nH]c3ccccc23)cc(OC)c1O ?
OXTR ag: inactive; zfTRPN1 agonist: inactive; OXTR potentiate: inactive; TRPML3 ag: inactive; CRFBP-R2 agonist: 85; V1aR counter: inactive

Results for O=C(COc1ccccc1)N(Cc1cccs1)C1CCS(=O)(=O)C1 (configuration not stated) ?
OXTR ag: inactive; zfTRPN1 agonist: inactive; OXTR potentiate: inactive; TRPML3 ag: inactive; CRFBP-R2 agonist: inactive; V1aR counter: inactive

How did CCCCn1c(=O)[nH]c2nc3cc(N)ccc3nc2c1=O do in these assays?
OXTR ag: 50; zfTRPN1 agonist: 42; OXTR potentiate: inactive; TRPML3 ag: 30; CRFBP-R2 agonist: 232; V1aR counter: 30

Results for COc1ccc(CCN(C)C(=O)c2c(C)nn(-c3ccccc3)c2C)cc1OC ?
OXTR ag: inactive; OXTR potentiate: inactive; CRFBP-R2 agonist: inactive; V1aR counter: inactive

How did CCCCCCCCCCCCCCCC[n+]1cccc(C(=O)N(CC)CC)c1 do in these assays?
OXTR ag: 37; zfTRPN1 agonist: inactive; OXTR potentiate: inactive; TRPML3 ag: inactive; CRFBP-R2 agonist: 104!; V1aR counter: 24

Results for O=C1C2C3C=CC(C3)C2C(=O)N1c1cccc(N2C(=O)C3C4C=CC(C4)C3C2=O)n1 (configuration not stated) ?
OXTR ag: inactive; zfTRPN1 agonist: inactive; OXTR potentiate: inactive; TRPML3 ag: inactive; CRFBP-R2 agonist: 73; V1aR counter: inactive

How did Cc1cc2nc3c(=O)n(CCc4ccccc4)c(=O)[nH]c3nc2cc1N do in these assays?
OXTR ag: 64; zfTRPN1 agonist: 51; OXTR potentiate: inactive; TRPML3 ag: inactive; CRFBP-R2 agonist: 152; V1aR counter: 41

How did Cc1ccccc1-n1cc(C(=O)c2cc(Cl)ccc2O)cc(C#N)c1=O do in these assays?
OXTR ag: inactive; zfTRPN1 agonist: inactive; OXTR potentiate: inactive; TRPML3 ag: inactive; CRFBP-R2 agonist: inactive; V1aR counter: inactive

How did CCCN(CCC)S(=O)(=O)c1ccc(C(=O)OCCN2C(=O)c3cccc4c(N5CCOCC5)ccc(c34)C2=O)cc1 do in these assays?
OXTR ag: inactive; zfTRPN1 agonist: inactive; OXTR potentiate: inactive; TRPML3 ag: inactive; CRFBP-R2 agonist: 114; V1aR counter: inactive

How did COc1cccc(C(=O)N(Cc2nc(-c3ccc(C)cc3)no2)C(C)C)c1 do in these assays?
OXTR ag: inactive; zfTRPN1 agonist: inactive; OXTR potentiate: inactive; TRPML3 ag: inactive; CRFBP-R2 agonist: inactive; V1aR counter: inactive

How did COc1ccc(C2=CC(c3ccc(C)cc3)n3nnnc3N2)cc1 (configuration not stated) do in these assays?
OXTR ag: inactive; zfTRPN1 agonist: inactive; OXTR potentiate: inactive; TRPML3 ag: inactive; CRFBP-R2 agonist: 92; V1aR counter: inactive

How did COC(=O)C1(C)CCCC2(C)C3CCC(C(C)C)C(CO)C3C(CO)CC12 (configuration not stated) do in these assays?
CRFBP-R2 agonist: inactive

How did COc1ccccc1N1N=C(c2ccc([N+](=O)[O-])cc2)CC1c1ccccc1 (configuration not stated) do in these assays?
OXTR ag: 30; OXTR potentiate: inactive; CRFBP-R2 agonist: inactive; V1aR counter: 28
